The results in this text go back to ChEMBL document CHEMBL2016495, “Design and synthesis of potent, isoxazole-containing renin inhibitors” (Bioorg Med Chem Lett, 2012).

The target of series [1] is Cytochrome P450 3A4 (Homo sapiens, UniProt P08684). The series is described as follows: Reversible inhibition of CYP3A4-mediated conversion of testosterone to 6-beta-hydroxy-testosterone after 30 mins. The series is classed as ADME.
Series [2] concerns the target CYP3A4 (Homo sapiens, UniProt P08684). Description: Inhibition of CYP3A4 assessed as time dependent inhibition of conversion of testosterone to 6-beta-hydroxy-testosterone at 10 uM. In kind it is ADME. Conditions: probe testosterone.
The target of series [3] is Voltage-gated inwardly rectifying potassium channel KCNH2 (Homo sapiens, UniProt Q12809). The series is described as follows: Binding affinity to human Erg.
For series [4], the target named is T1, Renin (Homo sapiens, UniProt P00797).
T1 sequence (P00797 whole entry): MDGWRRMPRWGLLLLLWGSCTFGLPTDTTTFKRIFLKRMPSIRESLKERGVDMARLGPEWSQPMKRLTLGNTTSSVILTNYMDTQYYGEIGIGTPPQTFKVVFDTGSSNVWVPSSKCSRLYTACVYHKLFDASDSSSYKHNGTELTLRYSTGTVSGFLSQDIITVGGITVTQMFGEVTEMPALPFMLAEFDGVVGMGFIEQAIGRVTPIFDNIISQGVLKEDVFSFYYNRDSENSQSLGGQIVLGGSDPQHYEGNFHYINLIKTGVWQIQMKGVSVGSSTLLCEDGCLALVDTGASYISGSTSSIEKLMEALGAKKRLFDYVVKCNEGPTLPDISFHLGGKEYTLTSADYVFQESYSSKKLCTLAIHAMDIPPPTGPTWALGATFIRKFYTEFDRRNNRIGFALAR
The series is described as follows: Inhibition of human recombinant renin using QXL520-Lys-His-Pro-Phe-His-Leu-Val-Ile-His-Lys-(5-FAM) as substrate pretreated for 10 mins measured after 1 hr by fluorescence analysis in presence of human plasma.

For series [5], the target named is T1, Renin. Description: Inhibition of human recombinant renin using DNP-Lys-His-Pro-Phe-His-Leu-Val-Ile-His-D,L-Amp as substrate after 3 hrs by fluorescence analysis. A digest of the protocol: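 Recombinant human renin at 100 pM, with or without inhibitor, and 6 µM Q-FRET substrate in 50 mM MOPS, 100 mM NaCl, pH 7.4, 0.002% Tween. Incubated at 37 °C for 3 h. Fluorescence (ex 328 / em 388 nm) was read at 0 and 3 h.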

Series [6] can be described thus: Clearance in Sprague-Dawley rat at 3 mg/kg, po and 0.5 mg/kg, iv. Conditions: in vivo. The series is classed as ADME, organism-based.
Series [7] is described as follows: AUC in Sprague-Dawley rat at 3 mg/kg, po. In kind it is ADME, organism-based. Conditions: plasma. Details: dose 3 mg/kg, route oral. The method in brief:
(§1)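 Rats dosed orally at 3 mpk as a solution in 0.5% methyl cellulose.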

A short description of series [8]: Volume of distribution at steady state in Sprague-Dawley rat at 3 mg/kg, po and 0.5 mg/kg, iv. The series is classed as ADME, organism-based. As to conditions: in vivo, read-out: Vdss.
Series [9] has as its system Rattus norvegicus. Description: Antihypertensive activity in double transgenic rat assessed as decrease in blood pressure at 3 mg/kg, po. The series is classed as functional.
The nature of series [10]: Half life in Sprague-Dawley rat at 3 mg/kg, po and 0.5 mg/kg, iv. The series is classed as ADME, organism-based. Conditions: in vivo. A digest of the protocol: as §1
Series [11] in a line: Oral bioavailability in Sprague-Dawley rat at 3 mg/kg. The series is classed as ADME, organism-based. Conditions: in vivo. The method in brief: as §1
Series [12] relates to Rattus norvegicus. Description: Antihypertensive activity in double transgenic rat assessed as duration of decrease in blood pressure at 3 mg/kg, po. In kind it is functional.

Voltage-gated inwardly rectifying potassium channel KCNH2, sequence (Q12809 whole entry): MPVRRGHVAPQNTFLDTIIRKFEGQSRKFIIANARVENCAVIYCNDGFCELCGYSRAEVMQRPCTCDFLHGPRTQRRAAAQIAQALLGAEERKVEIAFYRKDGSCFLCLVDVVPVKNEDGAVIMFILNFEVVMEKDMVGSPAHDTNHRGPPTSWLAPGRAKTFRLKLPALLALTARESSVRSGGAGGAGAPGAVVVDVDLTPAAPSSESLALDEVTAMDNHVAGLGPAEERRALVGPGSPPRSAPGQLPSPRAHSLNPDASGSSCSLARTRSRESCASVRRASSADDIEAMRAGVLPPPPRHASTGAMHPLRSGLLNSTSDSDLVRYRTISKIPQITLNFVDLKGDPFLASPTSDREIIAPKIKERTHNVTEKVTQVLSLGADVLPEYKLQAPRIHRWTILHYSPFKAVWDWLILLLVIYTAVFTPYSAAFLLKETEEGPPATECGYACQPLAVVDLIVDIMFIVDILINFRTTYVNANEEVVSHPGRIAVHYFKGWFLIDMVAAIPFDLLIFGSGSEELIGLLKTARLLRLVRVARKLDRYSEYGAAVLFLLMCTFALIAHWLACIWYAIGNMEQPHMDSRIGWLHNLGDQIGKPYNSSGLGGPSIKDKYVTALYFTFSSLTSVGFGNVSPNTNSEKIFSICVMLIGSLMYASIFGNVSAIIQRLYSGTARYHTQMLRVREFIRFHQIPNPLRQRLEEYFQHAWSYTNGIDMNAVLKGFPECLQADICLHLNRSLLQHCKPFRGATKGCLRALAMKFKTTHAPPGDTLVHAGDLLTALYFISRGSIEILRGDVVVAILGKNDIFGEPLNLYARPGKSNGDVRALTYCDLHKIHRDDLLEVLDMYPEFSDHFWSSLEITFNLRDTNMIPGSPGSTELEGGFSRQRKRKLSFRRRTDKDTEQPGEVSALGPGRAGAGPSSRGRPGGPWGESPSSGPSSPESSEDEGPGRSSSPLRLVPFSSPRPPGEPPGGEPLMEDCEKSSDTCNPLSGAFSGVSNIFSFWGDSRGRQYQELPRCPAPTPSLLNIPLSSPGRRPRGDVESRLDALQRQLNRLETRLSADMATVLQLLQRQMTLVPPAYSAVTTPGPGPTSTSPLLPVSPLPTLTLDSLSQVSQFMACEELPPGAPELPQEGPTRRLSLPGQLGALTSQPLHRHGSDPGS
Cytochrome P450 3A4, sequence (P08684 whole entry): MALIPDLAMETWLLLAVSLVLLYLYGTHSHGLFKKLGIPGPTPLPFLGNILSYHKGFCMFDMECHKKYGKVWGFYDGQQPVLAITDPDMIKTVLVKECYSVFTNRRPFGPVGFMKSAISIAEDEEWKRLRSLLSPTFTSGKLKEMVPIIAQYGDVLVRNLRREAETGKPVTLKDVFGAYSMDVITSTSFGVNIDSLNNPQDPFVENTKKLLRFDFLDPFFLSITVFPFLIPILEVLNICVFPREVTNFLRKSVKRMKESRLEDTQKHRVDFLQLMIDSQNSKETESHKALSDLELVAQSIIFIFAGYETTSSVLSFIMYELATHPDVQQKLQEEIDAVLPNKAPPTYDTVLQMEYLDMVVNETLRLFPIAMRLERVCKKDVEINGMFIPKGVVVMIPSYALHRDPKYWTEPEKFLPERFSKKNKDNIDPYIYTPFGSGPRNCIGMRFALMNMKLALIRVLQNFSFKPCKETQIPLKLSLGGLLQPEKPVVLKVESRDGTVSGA
CYP3A4, sequence (P08684 whole entry): as above

In general, IC50 refers to the point on the concentration scale where inhibition reaches its midpoint. `CC(=O)NCCc1ccccc1-c1ccc([C@H]2CNCC[C@@H]2c2ccc(F)c(F)c2)c(Cl)c1`: the IC50 in series [1] amounted to 20 µM.

By inhibition is commonly meant the drop in the measured response relative to a control, in per cent. As usually defined, the Ki is a measure of affinity in units of concentration, obtained from inhibition or displacement. Read a high Ki as weaker binding. On to `O[C@]1(c2ccc(F)c(F)c2)CCNC[C@@H]1c1cc(-c2ccc(F)cc2Br)no1`, for which, in [1], inhibition was half-maximal at 3 µM (IC50). Also, in [2], the inhibition at 10 µM is 22%. In series [3], this compound showed a Ki of 1.7 µM.

For `O[C@]1(c2ccc(F)c(F)c2)CCNC[C@@H]1c1cc(-c2c(Cl)cccc2Cl)no1`, the half-maximal inhibitory concentration (IC50) in [1] came to 8 µM. In addition, the inhibition at 10 µM in series [2] was found to be 59%. For the same compound, the affinity in series [3] corresponds to a Ki of 2.8 µM.

On to `O[C@]1(c2ccc(F)c(F)c2)CCNC[C@@H]1c1cc(-c2ccc(F)cc2Cl)no1`, for which the results for the IC50 in series [1] and in series [4] were 7 µM and over 9.5 µM, respectively. The inhibition at 10 µM in [2] is 36%.

As for `O[C@]1(c2ccc(F)c(F)c2)CCNC[C@@H]1c1onc(-c2ccccc2Cl)c1Br`, the IC50 in series [1] came out at 18 µM; in series [5], 1140 pM. Further, the inhibition at 10 µM in series [2] is 76%.

In turn, `O[C@]1(c2ccc(F)c(F)c2)CCNC[C@@H]1c1onc(-c2cccc(Cl)c2Cl)c1Br` returned an IC50 in series [1] of 19 µM. Further, the inhibition at 10 µM in series [2] was 60%.

`Cc1cccc(-c2noc([C@H]3CNCC[C@]3(O)c3ccc(F)c(F)c3)c2Br)c1C`: in [1], the IC50 came to 20 µM. For the same compound, the inhibition at 10 µM in [2] worked out at 77%. Also, the Ki in series [3] turned out to be 6 µM.

`O[C@]1(c2ccc(F)c(F)c2)CCNC[C@@H]1c1onc(-c2c(Cl)cccc2Cl)c1Br` returned an IC50 in [1] of 15 µM. The inhibition at 10 µM in series [2] stood at 82%. In series [3], this compound came in with a Ki of 3.9 µM.

Consider `O[C@]1(c2ccc(F)c(F)c2)CCNC[C@@H]1c1onc(-c2cccc3ccccc23)c1Br`, for which the IC50 is over 50 µM in series [1] and 60 pM in series [5]. Besides, the inhibition at 10 µM in series [2] is 67%. The compound further displayed a Ki in series [3] of 4.2 µM.

`CC(=O)NCCc1ccccc1-c1noc([C@H]2CNCC[C@]2(O)c2ccc(F)c(F)c2)c1Br`: the IC50 in [1] was determined as 45 µM. Further, the inhibition at 10 µM in series [2] came to 74%.

The AUC is the area under the concentration-time curve, a measure of exposure. Higher therefore signals high exposure. As a reminder, the half-life is the time needed for the level to fall by half in the phase considered. The term bioavailability denotes the share of a dose that reaches the circulation, judged against a reference dose that is usually intravenous. Low readings indicate poor availability, high ones good availability. In turn, `CC(=O)NCCc1ccccc1-c1onc([C@H]2CNCC[C@]2(O)c2ccc(F)c(F)c2)c1Br` yielded a clearance in [6] of 108 mL/min/kg. This compound displayed an AUC in series [7] of 0.14 µM·h. Moreover, the Vd in series [8] came out at 36 L/kg. In addition, the IC50 stood at 33 µM in series [1] and 270 pM in series [5]. In series [9], the Activity was 44 mmHg. Further, in [10], the half-life is 5.7 h. Further, the inhibition at 10 µM in series [2] worked out at 68%. Besides, the bioavailability in [11] came out at 16%. In addition, in series [12], the Time was 18 h.

For `O[C@]1(c2ccc(F)c(F)c2)CCNC[C@@H]1c1cc(-c2c(Cl)cccc2Cl)on1`, the values for the IC50 in series [1] and in series [4] were 17 µM and over 9.5 µM, respectively. Also, the inhibition at 10 µM in series [2] was 60%. Besides, the inhibition constant Ki in series [3] came to 9.8 µM.

Regarding `CC(=O)NCCc1cc(F)ccc1-c1onc([C@H]2CNCC[C@]2(O)c2ccc(F)c(F)c2)c1Br`, the IC50 is 45 µM in series [1] and 0.0007 µM in series [4]. Further, the inhibition at 10 µM in series [2] was 78%.

Turning to `CC(=O)NCCc1ccccc1-c1cc([C@H]2CNCC[C@]2(O)c2ccc(F)c(F)c2)no1`, the IC50 in [1] was determined as 32 µM; in [4] it was 0.331 µM; in series [5], 166000 pM. Further, the inhibition at 10 µM in series [2] was 21%.

Turning to `CC(=O)NCCc1ccccc1-c1onc([C@H]2CNCC[C@]2(O)c2ccc(F)c(F)c2)c1Cl`, the IC50 in series [1] was over 50 µM; in [5], 730 pM. In [2], the inhibition at 10 µM was 74%.

Take `CC(=O)NCCc1ccccc1-c1onc([C@H]2CNCC[C@]2(O)c2ccc(F)c(F)c2)c1C(C)=O`: the IC50 in series [1] was determined as 8 µM. Besides, the inhibition at 10 µM in series [2] was 32%.

In turn, `CC(=O)NCCc1ccccc1-c1onc([C@H]2CNCC[C@]2(O)c2ccc(F)c(F)c2)c1C(C)O` (stereo partly drawn) came in with an IC50 in series [1] of over 50 µM. For the same compound, the inhibition at 10 µM in series [2] worked out at 48%.

On to `CC(=O)NCCc1ccccc1-c1onc([C@H]2CNCC[C@@H]2c2ccc(F)c(F)c2)c1Br`, for which the IC50 in series [1] was 13 µM. Besides, the inhibition at 10 µM in series [2] is 75%. The same compound gave an inhibition constant (Ki) in series [3] of 19.5 µM.

Take `CO[C@]1(c2ccc(F)c(F)c2)CCNC[C@@H]1c1noc(-c2ccccc2CCNC(C)=O)c1Br`: the IC50 in series [1] stood at 28 µM; in series [5], 170 pM. In series [2], the inhibition at 10 µM amounted to 60%.

For `CC(=O)NCCc1ccccc1-c1onc([C@H]2CNCC[C@]2(C(N)=O)c2ccc(F)c(F)c2)c1Br`, the IC50 was 0.0006 µM in [4] and 220 pM in series [5]. In series [3], this compound yielded a Ki of 30 µM.

As to `CC(=O)NCCc1ccccc1-c1onc([C@H]2CNCC[C@]2(OCC(O)CO)c2ccc(F)c(F)c2)c1Br` (stereo partly drawn), the clearance in [6] was 70 mL/min/kg. Further, the Vd in [8] turned out to be 12 L/kg. For the same compound, the IC50 in series [1] is over 50 µM. This compound also had a half-life in series [10] of 1.9 h. The inhibition at 10 µM in [2] is 18%. The bioavailability in series [11] is 0%. In [3], this compound registered a Ki of over 60 µM.

`COC[C@H](C)COCc1ccc([C@@]2(O)CCNC[C@@H]2c2noc(-c3ccccc3CCNC(C)=O)c2Br)cc1`: in series [6], the clearance was 124 mL/min/kg. In series [7], this compound came in with an AUC of 0.13 µM·h. The Vd in series [8] came out at 12 L/kg. Further, the results for the IC50 in series [1], in [4] and in series [5] were 29 µM, 0.00067 µM and 260 pM, respectively. Moreover, the Activity in series [9] is 27 mmHg. In series [10], this compound had a half-life of 1.4 h. In addition, the inhibition at 10 µM in series [2] came to 10%. The compound also returned a bioavailability in series [11] of 18%. Moreover, the Time in series [12] is 8 h. In series [3], this compound yielded a Ki of 31.2 µM.
